Measured values from ChEMBL document CHEMBL3044979, “Microbiologically active Mannich bases derived from 1,2,4-triazoles. The effect of C-5 substituent on antibacterial activity” (2013).
Calls of active or inactive are those of the source. The rule behind the calls is not given here.

Tests used:
[1] = system: Bacillus cereus; assay: Antibacterial activity against Bacillus cereus ATCC 10876 assessed as growth inhibition by broth microdilution method; format: functional
Summary of the method: (§1)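 Preliminary screen: 10 µl of each bacterial suspension spotted on Mueller-Hinton agar containing compound at 1,000 µg ml⁻¹, then incubated 37 °C for 18 h. Inocula were prepared in sterile saline at 0.5 McFarland (150 × 10⁶ CFU ml⁻¹). Compounds were dissolved in DMSO stocks and diluted twofold in Mueller-Hinton broth, final 3.91–1,000 µg ml⁻¹. MIC read in µg ml⁻¹ (CLSI 2008), with ampicillin, cefuroxime and vancomycin as reference agents.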

[2] = system: Staphylococcus aureus; assay: Antibacterial activity against Staphylococcus aureus ATCC 25923 assessed as growth inhibition by broth microdilution method; format: functional; summary of the method: as §1
[3] = system: Micrococcus luteus; assay: Antibacterial activity against Micrococcus luteus ATCC 10240 assessed as growth inhibition by broth microdilution method; format: functional; summary of the method: as §1
[4] = system: Staphylococcus epidermidis; assay: Antibacterial activity against Staphylococcus epidermidis ATCC 12228 assessed as growth inhibition by broth microdilution method; format: functional; summary of the method: as §1
[5] = system: Klebsiella pneumoniae; assay: Antibacterial activity against Klebsiella pneumoniae ATCC 13883 assessed as growth inhibition by broth microdilution method; format: functional, organism-based; summary of the method: as §1
[6] = system: Bacillus subtilis; assay: Antibacterial activity against Bacillus subtilis ATCC 6633 assessed as growth inhibition by broth microdilution method; format: functional; summary of the method: as §1
[7] = system: Pseudomonas aeruginosa; assay: Antibacterial activity against Pseudomonas aeruginosa ATCC 9027 assessed as growth inhibition by broth microdilution method; format: functional, organism-based; summary of the method: as §1
[8] = system: Escherichia coli; assay: Antibacterial activity against Escherichia coli ATCC 25922 assessed as growth inhibition by broth microdilution method; format: functional, organism-based; summary of the method: as §1
[9] = system: Staphylococcus aureus; assay: Antibacterial activity against Staphylococcus aureus 14001 assessed as growth inhibition by broth microdilution method; format: functional; summary of the method: as §1
[10] = system: Proteus mirabilis; assay: Antibacterial activity against Proteus mirabilis ATCC 12453 assessed as growth inhibition by broth microdilution method; format: functional, organism-based; summary of the method: as §1

SMILES	MBC [1]	MIC [1]	MBC [2]	MIC [2]	MBC [3]	MIC [3]	MBC [4]	MIC [4]	growth inhibition (GI) [5]	MBC [6]	MIC [6]	growth inhibition (GI) [7]	growth inhibition (GI) [8]	MBC [9]	MIC [9]	growth inhibition (GI) [10]
S=c1n(CN2CCOCC2)nc(-c2ccc(Cl)cc2)n1-c1ccc(Br)cc1	> 1000 µg/mL	62.5 µg/mL	1000 µg/mL	62.5 µg/mL	> 1000 µg/mL	62.5 µg/mL	1000 µg/mL	62.5 µg/mL	inactive	125 µg/mL	125 µg/mL	inactive	inactive	> 1000 µg/mL	125 µg/mL	inactive
CN[C@H](CC(C)C)C(=O)N[C@H]1C(=O)N[C@@H](CC(N)=O)C(=O)N[C@H]2C(=O)N[C@H]3C(=O)N[C@H](C(=O)N[C@H](C(=O)O)c4cc(O)cc(O)c4-c4cc3ccc4O)[C@H](O)c3ccc(c(Cl)c3)Oc3cc2cc(c3O[C@@H]2O[C@H](CO)[C@@H](O)[C@H](O)[C@H]2O[C@H]2C[C@](C)(N)[C@H](O)[C@H](C)O2)Oc2ccc(cc2Cl)[C@H]1O [VANCOMYCIN]	–	–	–	–	–	–	–	–	–	–	–	–	–	3.91 µg/mL	0.98 µg/mL	–
S=c1n(CN2CCCC2)nc(-c2ccccc2)n1-c1ccc(Br)cc1	> 1000 µg/mL	1000 µg/mL	> 1000 µg/mL	1000 µg/mL	1000 µg/mL	500 µg/mL	> 1000 µg/mL	1000 µg/mL	inactive	1000 µg/mL	500 µg/mL	inactive	inactive	> 1000 µg/mL	1000 µg/mL	inactive
CCN(CC)Cn1nc(-c2ccccc2)n(-c2ccc(Br)cc2)c1=S	> 1000 µg/mL	1000 µg/mL	> 1000 µg/mL	1000 µg/mL	> 1000 µg/mL	1000 µg/mL	> 1000 µg/mL	1000 µg/mL	inactive	> 1000 µg/mL	1000 µg/mL	inactive	inactive	> 1000 µg/mL	1000 µg/mL	inactive
CO/N=C(\C(=O)N[C@@H]1C(=O)N2C(C(=O)O)=C(COC(N)=O)CS[C@H]12)c1ccco1 [CEFUROXIME]	–	31.2 µg/mL	–	0.49 µg/mL	–	0.98 µg/mL	–	0.24 µg/mL	–	–	15.6 µg/mL	–	–	–	–	–
S=c1n(CN2CCCC2)nc(-c2ccccc2Cl)n1-c1ccc(Br)cc1	> 1000 µg/mL	62.5 µg/mL	500 µg/mL	31.2 µg/mL	1000 µg/mL	62.5 µg/mL	500 µg/mL	31.2 µg/mL	inactive	125 µg/mL	15.6 µg/mL	inactive	inactive	500 µg/mL	125 µg/mL	inactive
CCN(CC)Cn1nc(-c2ccc(Cl)cc2)n(-c2ccc(Br)cc2)c1=S	250 µg/mL	31.2 µg/mL	250 µg/mL	31.2 µg/mL	62.5 µg/mL	15.6 µg/mL	250 µg/mL	31.2 µg/mL	inactive	500 µg/mL	31.2 µg/mL	inactive	inactive	250 µg/mL	62.5 µg/mL	inactive
S=c1n(CN2CCOCC2)nc(-c2ccccc2)n1-c1ccc(Br)cc1	> 1000 µg/mL	1000 µg/mL	> 1000 µg/mL	1000 µg/mL	1000 µg/mL	250 µg/mL	> 1000 µg/mL	1000 µg/mL	inactive	> 1000 µg/mL	1000 µg/mL	inactive	inactive	> 1000 µg/mL	1000 µg/mL	inactive
CCN(CC)Cn1nc(-c2cccc(Cl)c2)n(-c2ccc(Br)cc2)c1=S	> 1000 µg/mL	62.5 µg/mL	> 1000 µg/mL	31.2 µg/mL	500 µg/mL	31.2 µg/mL	> 1000 µg/mL	62.5 µg/mL	inactive	500 µg/mL	62.5 µg/mL	inactive	inactive	–	–	inactive
CCN(CC)Cn1nc(-c2ccccc2Cl)n(-c2ccc(Br)cc2)c1=S	> 1000 µg/mL	62.5 µg/mL	> 1000 µg/mL	62.5 µg/mL	250 µg/mL	62.5 µg/mL	> 1000 µg/mL	62.5 µg/mL	inactive	62.5 µg/mL	31.2 µg/mL	inactive	inactive	> 1000 µg/mL	125 µg/mL	inactive
S=c1n(CN2CCOCC2)nc(-c2ccccc2Cl)n1-c1ccc(Br)cc1	> 1000 µg/mL	125 µg/mL	500 µg/mL	125 µg/mL	250 µg/mL	62.5 µg/mL	500 µg/mL	125 µg/mL	inactive	250 µg/mL	125 µg/mL	inactive	inactive	500 µg/mL	250 µg/mL	inactive
S=c1n(CN2CCOCC2)nc(-c2cccc(Cl)c2)n1-c1ccc(Br)cc1	> 1000 µg/mL	62.5 µg/mL	> 1000 µg/mL	31.2 µg/mL	500 µg/mL	31.2 µg/mL	> 1000 µg/mL	125 µg/mL	inactive	1000 µg/mL	62.5 µg/mL	inactive	inactive	–	–	inactive
S=c1n(CN2CCCCC2)nc(-c2cccc(Cl)c2)n1-c1ccc(Br)cc1	1000 µg/mL	62.5 µg/mL	> 1000 µg/mL	31.2 µg/mL	> 1000 µg/mL	31.2 µg/mL	> 1000 µg/mL	62.5 µg/mL	inactive	1000 µg/mL	62.5 µg/mL	inactive	inactive	–	–	inactive
S=c1n(CN2CCCC2)nc(-c2ccc(Cl)cc2)n1-c1ccc(Br)cc1	> 1000 µg/mL	31.2 µg/mL	500 µg/mL	31.2 µg/mL	250 µg/mL	7.81 µg/mL	1000 µg/mL	31 µg/mL	inactive	125 µg/mL	63 µg/mL	inactive	inactive	1000 µg/mL	62.5 µg/mL	inactive
S=c1n(CN2CCCC2)nc(-c2cccc(Cl)c2)n1-c1ccc(Br)cc1	> 1000 µg/mL	62.5 µg/mL	> 1000 µg/mL	31.2 µg/mL	> 1000 µg/mL	62.5 µg/mL	> 1000 µg/mL	250 µg/mL	inactive	500 µg/mL	62.5 µg/mL	inactive	inactive	–	–	inactive
S=c1n(CN2CCCCC2)nc(-c2ccc(Cl)cc2)n1-c1ccc(Br)cc1	> 1000 µg/mL	1000 µg/mL	> 1000 µg/mL	1000 µg/mL	> 1000 µg/mL	1000 µg/mL	> 1000 µg/mL	1000 µg/mL	inactive	> 1000 µg/mL	1000 µg/mL	inactive	inactive	> 1000 µg/mL	1000 µg/mL	inactive
S=c1n(CN2CCCCC2)nc(-c2ccccc2)n1-c1ccc(Br)cc1	> 1000 µg/mL	1000 µg/mL	> 1000 µg/mL	1000 µg/mL	1000 µg/mL	500 µg/mL	> 1000 µg/mL	1000 µg/mL	inactive	> 1000 µg/mL	1000 µg/mL	inactive	inactive	> 1000 µg/mL	1000 µg/mL	inactive
S=c1n(CN2CCCCC2)nc(-c2ccccc2Cl)n1-c1ccc(Br)cc1	> 1000 µg/mL	1000 µg/mL	> 1000 µg/mL	500 µg/mL	> 1000 µg/mL	500 µg/mL	> 1000 µg/mL	1000 µg/mL	inactive	> 1000 µg/mL	250 µg/mL	inactive	inactive	> 1000 µg/mL	500 µg/mL	inactive
CC1(C)S[C@@H]2[C@H](NC(=O)[C@H](N)c3ccccc3)C(=O)N2[C@H]1C(=O)O [AMPICILLIN]	–	62.5 µg/mL	–	–	–	–	–	–	–	–	–	–	–	–	–	–
